Measured values of several laboratories.
Each line is one published result; the experiments were not run side by side.
Target: Mitogen-activated protein kinase kinase kinase 2 (MAP3K2, Homo sapiens, UniProt Q9Y2U5)
One construct used (Q9Y2U5 1-619): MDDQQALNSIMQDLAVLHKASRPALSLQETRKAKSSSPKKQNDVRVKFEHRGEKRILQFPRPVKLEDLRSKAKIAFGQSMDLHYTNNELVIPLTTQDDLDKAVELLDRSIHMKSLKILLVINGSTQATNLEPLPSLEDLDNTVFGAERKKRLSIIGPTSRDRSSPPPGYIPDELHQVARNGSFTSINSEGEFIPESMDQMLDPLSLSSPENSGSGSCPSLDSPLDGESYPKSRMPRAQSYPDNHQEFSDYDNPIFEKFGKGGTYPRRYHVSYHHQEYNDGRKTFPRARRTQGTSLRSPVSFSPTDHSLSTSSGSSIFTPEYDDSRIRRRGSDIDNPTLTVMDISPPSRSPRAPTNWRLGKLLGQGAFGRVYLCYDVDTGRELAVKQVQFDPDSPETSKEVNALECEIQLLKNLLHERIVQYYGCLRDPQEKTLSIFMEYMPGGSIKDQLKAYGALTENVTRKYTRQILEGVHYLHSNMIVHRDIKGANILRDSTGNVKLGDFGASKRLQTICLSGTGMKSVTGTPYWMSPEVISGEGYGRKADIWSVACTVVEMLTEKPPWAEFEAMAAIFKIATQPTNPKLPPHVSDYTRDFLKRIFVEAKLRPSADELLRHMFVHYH

Compound | assay | setting | measurement | value
Cn1cc(-c2cccc(N3CCc4c(sc5c4CC(C)(C)C5)C3=O)c2CO)cc(Nc2ccncn2)c1=O | enzyme activity, inhibitor | 1 µM | inhibition | -2%
COc1cc(Nc2ncc(F)c(Nc3ccc4c(n3)NC(=O)C(C)(C)O4)n2)cc(OC)c1OC | binding, competition with immobilised ligand | 10 µM | inhibition | 99%
Cn1cncc1[C@](O)(COc1ccc(C#N)cc1-c1ccc(OC(F)(F)F)cc1)c1ccc(C#N)cc1 | cell-free assay, competition with immobilised ligand | 1 µM | remaining binding | 77%
Cc1nn(C)cc1-c1nc2c(N3CCN(Cc4ccc(Cl)cc4)CC3)c(Cl)cnc2[nH]1 | binding, competition with immobilised ligand | 1 µM | remaining binding | 77%
COCc1c(-c2cc3cc(C)cc(OC)c3s2)c2c(N)ncnn2c1CN1CCNC(=O)C1 | cell-free assay, competition with immobilised ligand | 1 µM | inhibition | 98.8%
O=c1[nH]c2ccccc2n1C1CCN(Cc2ccc(-c3[nH]c4cc5ncnc5cc4nc3-c3ccccc3)cc2)CC1 | cell-free assay | 0.5 µM | remaining signal | 92.4%
Nc1ncc(-c2nc(N3CCOCC3)nc(N3CCOCC3)n2)c(C(F)F)n1 | binding, competition with immobilised ligand | 10 µM | remaining binding | 71%
Cn1cc(-c2cc(F)cc(N3CCn4c(cc5c4CCCC5)C3=O)c2CO)cc(Nc2ccc(N3CCN(C4COC4)CC3)cn2)c1=O | enzyme activity, inhibitor | 0.1 µM | inhibition | -1%
CC(C)(C)c1cc(C=C(C#N)C#N)cc(Br)c1O | enzyme activity, inhibitor | 0.5 µM | remaining activity | 93.7%
N#CC1(c2ccccn2)CCN(Cc2cc(C(=O)O)c(=O)n3ccccc23)CC1 | cell-free assay, competition with immobilised ligand | 1 µM | remaining binding | 76%
COc1ncccc1-c1cnn2ccc(N3CCN(C(=O)OC(C)C)CC3)nc12 | binding, competition with immobilised ligand | 1 µM | remaining binding | 100%
